Measurements published in ChEMBL document CHEMBL2021824, “Structural modifications modulate stability of glutathione-activated arylated diazeniumdiolate prodrugs” (Bioorg Med Chem, 2012).
The source made the active and inactive calls. No cut-off for these calls is given here.

Tests used:
[1] = Half life of the compound in GSH-containing buffer; type: physicochemical
In short: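 Loss of the diazeniumdiolate chromophore followed by UV-visible spectrophotometry at 37 °C. Absorbance was tracked at each compound's λmax. kobs came from a first-order exponential fit and half-life was derived from it. Mean (SE).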

[2] = test system: NCI-H1703; assay: Antiproliferative activity against human NCI-H1703 cells after 48 hrs by MTT assay; type: functional, cell-based; conditions: NCI-H1703, 48 h
[3] = Prodrug activation assessed as GSH-induced nitric oxide production per mol of the compound by chemiluminescence assay; type: physicochemical
In short: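 Phosphate buffer, pH 7.4, containing 4 mM GSH at 37 °C was sparged with inert gas until the detector response was steady. The prodrug was then injected and NO release followed over time. The release curve was integrated to give mol NO per mol compound, reported as mean (SE).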

[4] = test system: H1703; assay: Induction of SAPK/JNK phosphorylation in human H1703 cells at 1 uM after 4 hrs by Western blotting analysis; type: cell-based
In short: (§1)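 H1703 lung adenocarcinoma cells exposed to 1 μM compound for 4 h. Western blots probed for phospho-SAPK/JNK, phospho-c-jun, ATF3, PARP (full-length and 89-kDa cleaved fragment) and cleaved effector caspases 3 and 7.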

[5] = test system: H1703; assay: Induction of SAPK/JNK-mediated c-jun phosphorylation in human H1703 cells at 1 uM after 4 hrs by Western blotting analysis; type: cell-based; in short: as §1
[6] = test system: NCI-H1703; assay: Metabolic stability in human NCI-H1703 cells assessed as formation of arylated GSH at 5 uM after 5 mins by LC/MS analysis; type: ADME, cell-based; conditions: nci-h1703, 5 min
In short: (§2)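 H1703 cells plated in flasks and incubated overnight at 37 °C, then treated with 5 μM compound for 5, 30 or 60 min. Cells lysed by scraping in 10 mM HCl with freeze-thaw cycles, then deproteinized with 5-sulfosalicylic acid and centrifuged. Supernatant analyzed by LC/MS with positive APCI on a C18 column using a water/acetonitrile/0.1% formic acid gradient. Extracted ion chromatograms tracked parent and arylated GSH.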

[7] = test system: NCI-H1703; assay: Antitumor activity against human NCI-H1703 cells xenografted in athymic NCr-nu/nu mouse at 20 umol/kg, ip 5 times a week for 4-weeks relative to control; type: functional, organism-based
In short: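 H1703 cells implanted in the flank of 7-week-old female athymic NCr-nu/nu mice. Dosing started once tumors reached 2 × 2 × 2 mm3 (typically four weeks). Compound was given as Pluronic P123 micelles at 20 μmol/kg ip, five times a week for four weeks. Vehicle controls received 2.25% Pluronic P123 in PBS. Tumors measured by caliper and body weights tracked. Welch-corrected t-test.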

[8] = Induction of SAPK/JNK-mediated ATF3 upregulation in human H1703 cells at 1 uM after 4 hrs by Western blotting analysis; type: cell-based; in short: as §1
[9] = test system: NCI-H1703; assay: Induction of apoptosis in human NCI-H1703 cells assessed as cleaved of caspase 3 level at 1 uM after 4 hrs by Western blotting analysis; type: functional, cell-based; in short: as §1
[10] = test system: NCI-H1703; assay: Metabolic stability in human NCI-H1703 cells assessed as formation of arylated GSH at 5 uM after 60 mins by LC/MS analysis; type: ADME, cell-based; conditions: nci-h1703, 1 h; in short: as §2
[11] = test system: NCI-H1703; assay: Induction of apoptosis in human NCI-H1703 cells assessed as PARP cleavage at 1 uM after 4 hrs by Western blotting analysis; type: functional, cell-based; in short: as §1
[12] = test system: NCI-H1703; assay: Metabolic stability in human NCI-H1703 cells assessed as formation of arylated GSH at 5 uM after 30 mins by LC/MS analysis; type: ADME, cell-based; conditions: nci-h1703, 0.5 h; in short: as §2
[13] = test system: NCI-H1703; assay: Induction of apoptosis in human NCI-H1703 cells assessed as cleaved of caspase 7 level at 1 uM after 4 hrs by Western blotting analysis; type: functional, cell-based; in short: as §1

Structure (SMILES) | t1/2 [1] [min] | IC50 [2] [nM] | NO yield [3] [mol/mol] | further results
CCOC(=O)N1CCCN(/[N+]([O-])=N/Oc2ccc(C#N)cc2[N+](=O)[O-])CC1 | 42.6 | 680 | 1.96 | 
CCOC(=O)N1CCN(/[N+]([O-])=N/Oc2ccc(C#N)cc2[N+](=O)[O-])CC1 | 22.1 | 730 | 2.02 | 
CCOC(=O)N1CCCN(/[N+]([O-])=N/Oc2ccc([N+](=O)[O-])cc2C#N)CC1 | 66 | 2620 | 2.01 | 
CCOC(=O)N1CCN(/[N+]([O-])=N/Oc2ccc([N+](=O)[O-])cc2C#N)CC1 | 33.6 | 550 | 2.04 | Activity [4]: Active; Activity [5]: Active; Stability [6]: Stable; Activity [7]: Active; Activity [8]: Active; Activity [9]: Active; Stability [10]: Unstable; Activity [11]: Active; Stability [12]: Stable; Activity [13]: Active
CCOC(=O)N1CCN(/[N+]([O-])=N/Oc2ccc([N+](=O)[O-])cc2[N+](=O)[O-])CC1 |  | 1080 | 1.96 | 
CCOC(=O)N1CCCN(/[N+]([O-])=N/Oc2ccc([N+](=O)[O-])cc2[N+](=O)[O-])CC1 |  |  | 2 | 
CCOC(=O)N1CCN(/[N+]([O-])=N/Oc2ccc(C#N)cc2C#N)CC1 | 918 | > 20000 |  | 
